Results: PubChem BioAssay
Activity calls are given as the source filed them.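 Rule for the calls, unless noted: active = GFP response above 150% of the DMSO level; inconclusive = fewer than 70 events counted for a yeast strain; inactive = the rest.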

Columns and labels:
[1] = hit retest on RPL19A-GFP reporter strain – cell-based, S. cerevisiae, flow cytometry, cherry picks, mother/daughter gates, confirmation (AID 2270;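 active = GFP response below 50% of the DMSO control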); conditions: 3 h, at 10 µM, stronger effect = lower value, 100 = same GFP as DMSO wells
[2] = yeast TOR pathway reporter LAP4-GFP change – cell-based, cherry picks, flow cytometry, mother/daughter gates, confirmation (AID 2271;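 active = GFP response above 150% of the DMSO control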;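 note: ratio of sample to DMSO plate mean so 100% equals DMSO level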); conditions: S. cerevisiae LAP4-GFP strain, 3 h, at 10 µM, stronger effect = higher value, 100 means same as DMSO control
How it was run: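 System: GFP-fusion yeast strain; Incubation: compound exposure 3 h at 30 °C, end-over-end rotation; Measured by: GFP by flow cytometry; Read-out: median GFP fluorescence as percent of plate-mean DMSO wells; Medium: synthetic complete (SC) yeast growth medium; Compound: single test-compound dose, 10 µM final; Benchmarks: DMSO-only negative wells, rapamycin 400 ng/mL positive wells.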

[3] = TOR pathway reporter MEP2-GFP, retest of hits – S. cerevisiae, flow cytometry GFP, cherry picks, confirmation (AID 2272;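 active = GFP response above 150% of the DMSO control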;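 note: ratio of well signal to plate DMSO mean so 100% equals DMSO level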); conditions: S. cerevisiae MEP2-GFP strain, 3 h, at 10 µM, stronger effect = higher value
[4] = yeast AGP1-GFP fluorescence change, single-dose – cell-based, flow cytometry, S. cerevisiae, cherry picks, confirmation (AID 2273);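 note: median GFP channel fluorescence over the whole cell population gate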; conditions: S. cerevisiae AGP1-GFP strain, 3 h, at 10 µM
[5] = TOR pathway CIT2 reporter hit retest – S. cerevisiae, GFP fusion, cherry picks, mother/daughter gates, confirmation (AID 2274); conditions: S. cerevisiae CIT2-GFP strain, flow cytometry, 3 h, at 10 µM, stronger effect = higher value
[6] = measured here: daughter cell gate
[7] = measured here: mother cell gate
[8] = measured here: daughter cell gate response
[9] = measured here: mother cell gate response

Row | SMILES | GFP response vs DMSO [1] | GFP response vs DMSO [1, 6] [%] | GFP response vs DMSO [1, 7] [%] | GFP response relative to DMSO [2] | GFP response relative to DMSO [2, 8] [%] | GFP response relative to DMSO [2, 9] [%] | GFP response vs DMSO [3] | GFP response, % of DMSO [4] | GFP response, % of DMSO [5] | GFP response, % of DMSO [5, 6] [%] | GFP response, % of DMSO [5, 7] [%]
1 | O=C(O)C1CCN(S(=O)(=O)c2ccc(Oc3ccccc3)cc2)CC1 | 98% (inactive) | 98.3 | 98.8 | 97.7% (inactive) | 97.9 | 96.5 | 104% (inactive) | 96.7% (inactive) | 99.3% (inactive) | 100 | 98
2 | Oc1c(Br)cc(Br)cc1C=Nc1ccc2c(c1)OCO2 | 98.2% (inactive) | 88.5 | 98.5 | 190% (active) | 114 | 174 | 110% (inactive) | 99.3% (inactive) | 97.8% (inactive) | 98.3 | 91
3 | O=S(=O)(Nc1cccc(-c2ccc(N3CCCCCC3)nn2)c1)c1ccccc1F | 101% (inactive) | 99.3 | 101 | 95.7% (inactive) | 95.9 | 95.2 | 99% (inactive) | 107% (inactive) | 100% (inactive) | 101 | 101
4 | CCc1ccc(CNC(=O)CCC(=O)N2Cc3cccc(OC)c3Oc3ncccc32)cc1 | 99.2% (inactive) | 98.8 | 99.9 | 94.4% (inactive) | 94.2 | 95.2 | 101% (inactive) | 96.7% (inactive) | 102% (inactive) | 105 | 94.4
5 | COc1ccc(S(=O)(=O)NCC(=O)N(CC(=O)NCc2ccco2)Cc2ccc(F)cc2)cc1 | 100% (inactive) | 98.8 | 101 | 99.5% (inactive) | 99.1 | 100 | 99% (inactive) | 103% (inactive) | 103% (inactive) | 105 | 101
6 | Cc1ccccc1N1C(=O)c2sc3nc4c(c(=O)n3c2C1=O)CCC4 | 96.2% (inactive) | 94.9 | 96.3 | 107% (inactive) | 107 | 110 | 99% (inactive) | 102% (inactive) | 90.1% (inactive) | 90.2 | 88.2
7 | Cc1cccc(N2C(=O)C(Cl)=C(Nc3c(C)n(C)n(-c4ccccc4)c3=O)C2=O)c1C | 102% (inactive) | 102 | 103 | 103% (inactive) | 104 | 104 | 104% (inactive) | 103% (inactive) | 99.3% (inactive) | 100 | 98
8 | COC(=O)c1ccc2nc(Nc3nc4ccc(F)cc4s3)sc2c1 | 101% (inactive) | 101 | 102 | 81.8% (inactive) | 84.8 | 86 | 97.8% (inactive) | 97% (inactive) | 108% (inactive) | 105 | 109
9 | Clc1ccc(-c2nnnn2-c2ccc(Cl)cc2)cc1 | 101% (inactive) | 102 | 100 | 97.7% (inactive) | 102 | 96.4 | 99.3% (inactive) | 95.9% (inactive) | 100% (inactive) | 101 | 99.3
10 | Cc1ccc2[nH]cc(/C=C/c3cc[n+](C)cc3)c2c1 | 106% (inactive) | 106 | 105 | 153% (active) | 156 | 154 | 170% (inactive) | 116% (inactive) | 147% (inactive) | 156 | 140
11 | Nc1cccc(C(=O)Nc2ccccc2Cl)c1 | 99.8% (inactive) | 99.1 | 98.9 | 97.9% (inactive) | 97.6 | 98.3 | 100% (inactive) | 93.5% (inactive) | 103% (inactive) | 103 | 101
12 | COc1ccc(NS(=O)(=O)c2cccc3ccccc23)cc1 | 99.4% (inactive) | 99.6 | 99.2 | 97.9% (inactive) | 97.6 | 97.2 | 102% (inactive) | 101% (inactive) | 99.7% (inactive) | 99.1 | 98.5
13 | Cc1nn(C(=O)c2ccco2)c(C)c1Sc1ccccc1 | 95.6% (inactive) | 97 | 94.4 | 97.7% (inactive) | 99 | 95.4 | 101% (inactive) | 97% (inactive) | 98.6% (inactive) | 99.3 | 98.2
14 | COc1cccc(NC(=O)/C=C/c2ccc([N+](=O)[O-])cc2)c1 | 96% (inactive) | 97.6 | 93.2 | 102% (inactive) | 101 | 104 | 109% (inactive) | 95.7% (inactive) | 88.6% (inactive) | 90.2 | 88.2
15 | COc1ccc(C(=O)/C=C2/C(=O)Nc3ccccc32)c(OC)c1 | 99.5% (inactive) | 96.7 | 95.2 | 136% (inactive) | 123 | 139 | 97.8% (inactive) | 99.2% (inactive) | 82.2% (inactive) | 83.4 | 77.3
16 | CCN(CC)C(=O)c1ccc2c3c(cccc13)C(=O)N(CCc1ccc(OC)c(OC)c1)C2=O | 98.8% (inactive) | 99.3 | 98.8 | 108% (inactive) | 97.9 | 109 | 99.5% (inactive) | 95.2% (inactive) | 96.4% (inactive) | 98.3 | 94.5
17 | Cc1ccc2nc(/C(C#N)=C/c3ccc(O)c(O)c3)[nH]c2c1 | 103% (inactive) | 102 | 105 | 123% (inactive) | 110 | 133 | 230% (active) | 102% (inactive) | 128% (inactive) | 114 | 140

Row | SMILES | GFP response vs DMSO [1] | GFP response vs DMSO [1, 6] [%] | GFP response vs DMSO [1, 7] [%] | GFP response relative to DMSO [2] | GFP response relative to DMSO [2, 8] [%] | GFP response relative to DMSO [2, 9] [%] | GFP response vs DMSO [3] | GFP response, % of DMSO [4] | GFP response, % of DMSO [5] | GFP response, % of DMSO [5, 6] [%] | GFP response, % of DMSO [5, 7] [%]
18 | Cc1cc(S(=O)(=O)c2ccc([N+](=O)[O-])cn2)ccc1Br | 87.9% (inactive) | 89.9 | 82.2 | 143% (inactive) | 118 | 156 | 114% (inactive) | 113% (inactive) | 120% (inactive) | 138 | 103
19 | O=C(O/N=C(\c1ccccc1)c1ccncc1)c1ccccc1Cl | 77% (inactive) | 74.3 | 79.7 | 119% (inactive) | 118 | 123 | 91% (inactive) | 91.8% (inactive) | 68.1% (inactive) | 69.2 | 69.2
20 | Cc1ccc(C(=O)c2c3ccccc3[n+]([O-])n2CCC(=O)O)cc1 | 66.2% (inactive) | 70.6 | 63.3 | 102% (inactive) | 101 | 105 | 104% (inactive) | 105% (inactive) | 99.3% (inactive) | 96.4 | 99.1
21 | COC(=O)c1ccc(/C=C/C(=O)c2ccc(OC)cc2)cc1 | 99.9% (inactive) | 97.8 | 101 | 114% (inactive) | 108 | 111 | 104% (inactive) | 94.9% (inactive) | 99.3% (inactive) | 100 | 99.1
22 | Cn1c(=O)c2ccccc2n(Cc2cccc(F)c2)c1=O | 97.6% (inactive) | 97.8 | 97.3 | 104% (inactive) | 101 | 105 | 103% (inactive) | 101% (inactive) | 94.4% (inactive) | 95.8 | 93.8
23 | C/C(=N/NS(=O)(=O)c1ccccc1)c1ccc(NC(=O)C(F)(F)F)cc1 | 102% (inactive) | 103 | 103 | 94.2% (inactive) | 95 | 94.6 | 99.5% (inactive) | 91% (inactive) | 95% (inactive) | 96.4 | 93.3
24 | Oc1c(CN2CCN(c3ccccc3)CC2)cc(Br)c2cccnc12 | 99.6% (inactive) | 101 | 95.9 | 220% (active) | 168 | 231 | 153% (inactive) | 81.5% (inactive) | 103% (inactive) | 99.1 | 93.8
25 | COc1cccc(N=Nc2ccc3cccnc3c2O)c1 | 99.8% (inactive) | 97.6 | 101 | 147% (inactive) | 140 | 146 | 120% (inactive) | 93.2% (inactive) | 98.8% (inactive) | 103 | 96.8
26 | CC(C)c1ccc(C2C3CSCC=C3C(C#N)=C(N)C2(C#N)C#N)cc1 (centres undefined) | 97.2% (inactive) | 97.8 | 95.3 | 111% (inactive) | 108 | 115 | 101% (inactive) | 105% (inactive) | 99.7% (inactive) | 100 | 97.7
27 | O=C(Nc1nc(-c2ccccc2Cl)cs1)c1cccnc1 | 100% (inactive) | 94.7 | 99.2 | 97.4% (inactive) | 95.6 | 99.3 | 100% (inactive) | 89.1% (inactive) | 99.1% (inactive) | 94.8 | 97.7
28 | Cc1ccc(C)c(NC(=O)c2ccccc2O)c1 | 98.5% (inactive) | 97 | 97.8 | 108% (inactive) | 99 | 112 | 101% (inactive) | 97.3% (inactive) | 93.1% (inactive) | 95.8 | 96
29 | N#C/C(=C\c1c(N2CCCCC2)nc2ccccn2c1=O)C(=O)NCc1ccco1 | 98.7% (inactive) | 98.8 | 99.5 | 97.7% (inactive) | 97.9 | 96.5 | 97.5% (inactive) | 99.7% (inactive) | 99.3% (inactive) | 100 | 96.8
30 | O=[N+]([O-])c1cc(S(=O)(=O)C(F)(F)F)ccc1Sc1nc2ccccc2s1 | 95.6% (inactive) | 95.1 | 93.1 | 184% (active) | 162 | 192 | 102% (inactive) | 88.1% (inactive) | 107% (inactive) | 105 | 99.7
31 | CCOC(=O)C1C(=O)C=C(c2ccc(C)cc2)CC1c1ccco1 (centres undefined) | 99.9% (inactive) | 97.8 | 101 | 109% (inactive) | 103 | 112 | 102% (inactive) | 102% (inactive) | 95.2% (inactive) | 91.5 | 96.6
32 | Cc1ccc(NC(=O)COc2ccc(Br)cc2C)cc1 | 99.5% (inactive) | 97.3 | 100 | 107% (inactive) | 102 | 104 | 104% (inactive) | 96.7% (inactive) | 97.8% (inactive) | 98.3 | 95.6
33 | COc1ccc(C2CC(c3cccs3)=NN2S(=O)(=O)c2ccc(C)cc2)cc1 (centres undefined) | 98.7% (inactive) | 99.1 | 98.6 | 106% (inactive) | 105 | 107 | 104% (inactive) | 106% (inactive) | 106% (inactive) | 106 | 106
34 | Cc1sc(NC(=O)c2ccco2)nc1-c1ccccc1 | 93.8% (inactive) | 92.2 | 93.6 | 111% (inactive) | 105 | 113 | 102% (inactive) | 89.5% (inactive) | 102% (inactive) | 98.1 | 101
